Blank lines part the entries; values can stand above or below the molecule they belong to. Active and inactive are the calls of the source. The calls are words filed in the database; no cut-off is given here.
Tests used:
[1] = molecular target: Acyl-CoA (8-3)-desaturase (Rattus norvegicus) (UniProt Q920R3); assay: Displacement of [3H]T-3364366 from D5D in Sprague-Dawley rat liver microsomes at high concentrations after 150 mins by liquid scintillation counting
In short: (§1)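 Filter binding with [³H]T-3364366 as probe on rat liver microsomes, incubated 150 min. Specific binding is total minus nonspecific. In displacement runs, DMSO serves as 100% and 10 μM nonlabeled T-3364366 as 0%. Mean ± SEM, n = 3; apparent Kd reported with 95% CI.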

[2] = molecular target: T1, Acyl-CoA (8-3)-desaturase (Rattus norvegicus, UniProt Q920R3); assay: Inhibition of D5D in Sprague-Dawley rat liver microsomes using [14C]DGLA as substrate preincubated for 5 mins measured after 120 mins
T1 sequence (Q920R3 whole entry): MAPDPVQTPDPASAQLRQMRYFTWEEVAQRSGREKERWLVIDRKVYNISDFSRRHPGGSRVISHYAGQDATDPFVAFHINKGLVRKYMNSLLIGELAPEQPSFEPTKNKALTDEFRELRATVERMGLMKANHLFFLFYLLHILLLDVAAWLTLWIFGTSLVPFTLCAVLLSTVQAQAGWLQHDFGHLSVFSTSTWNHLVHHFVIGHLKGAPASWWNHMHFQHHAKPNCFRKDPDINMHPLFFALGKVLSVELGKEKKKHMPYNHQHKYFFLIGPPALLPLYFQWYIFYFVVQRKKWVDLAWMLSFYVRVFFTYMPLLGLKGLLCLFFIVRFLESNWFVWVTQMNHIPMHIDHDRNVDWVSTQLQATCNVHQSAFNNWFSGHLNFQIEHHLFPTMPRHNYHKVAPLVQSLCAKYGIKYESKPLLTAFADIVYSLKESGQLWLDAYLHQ

[3] = molecular target: Acyl-CoA 6-desaturase (Rattus norvegicus, UniProt Q9Z122); assay: Inhibition of D6D in Sprague-Dawley rat liver microsomes using [14C]LA as substrate preincubated for 5 mins measured after 30 mins
Acyl-CoA 6-desaturase, sequence (Q9Z122 whole entry): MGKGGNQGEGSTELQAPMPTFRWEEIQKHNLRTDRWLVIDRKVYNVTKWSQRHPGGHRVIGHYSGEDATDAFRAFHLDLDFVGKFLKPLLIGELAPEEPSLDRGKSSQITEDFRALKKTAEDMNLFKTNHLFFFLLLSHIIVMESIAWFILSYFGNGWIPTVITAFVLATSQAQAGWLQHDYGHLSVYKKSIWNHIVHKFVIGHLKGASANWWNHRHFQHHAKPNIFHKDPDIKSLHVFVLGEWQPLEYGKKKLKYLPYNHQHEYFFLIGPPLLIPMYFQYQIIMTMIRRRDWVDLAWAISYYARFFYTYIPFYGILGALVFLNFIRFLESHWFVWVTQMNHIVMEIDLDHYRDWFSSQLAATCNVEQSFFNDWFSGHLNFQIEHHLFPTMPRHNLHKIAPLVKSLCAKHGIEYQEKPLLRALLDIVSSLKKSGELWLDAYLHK

[4] = molecular target: T2, Acyl-CoA desaturase 1 (Rattus norvegicus, UniProt P07308); assay: Inhibition of SCD in Sprague-Dawley rat liver microsomes using [14C]stearoyl-CoA as substrate preincubated for 5 mins measured after 30 mins
T2 sequence (P07308 whole entry): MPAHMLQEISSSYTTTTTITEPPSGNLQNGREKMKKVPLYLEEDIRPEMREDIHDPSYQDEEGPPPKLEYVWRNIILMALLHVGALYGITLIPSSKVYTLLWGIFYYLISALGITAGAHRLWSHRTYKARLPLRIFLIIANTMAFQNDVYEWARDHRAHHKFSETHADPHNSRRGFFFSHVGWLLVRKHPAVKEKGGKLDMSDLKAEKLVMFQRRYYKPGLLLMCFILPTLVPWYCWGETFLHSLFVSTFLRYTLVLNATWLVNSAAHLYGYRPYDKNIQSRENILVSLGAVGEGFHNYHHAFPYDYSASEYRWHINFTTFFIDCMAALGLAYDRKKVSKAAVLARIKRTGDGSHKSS

[5] = molecular target: T3, Acyl-CoA (8-3)-desaturase (Homo sapiens, UniProt O60427); assay: Inhibition of D5D in human HepG2 cells using [14C]DGLA as substrate preincubated for 30 mins followed by substrate addition measured after 3 hrs; format: cell-based
[6] = molecular target: T1, Acyl-CoA (8-3)-desaturase; assay: Inhibition of D5D in rat RLN10 cells using [14C]DGLA as substrate preincubated for 30 mins followed by substrate addition measured after 3 hrs; format: cell-based
[7] = molecular target: Acyl-CoA (8-3)-desaturase (Rattus norvegicus) (UniProt Q920R3); assay: Displacement of [3H]T-3364366 from D5D in Sprague-Dawley rat liver microsomes after 150 mins by liquid scintillation counting; in short: as §1
[8] = molecular target: T3, Acyl-CoA (8-3)-desaturase; assay: Ratio of inhibition of D5D in human HepG2 cells preincubated for 30 mins followed by [14C]DGLA substrate addition measured after 3 hrs to inhibition of D5D in human HepG2 cells assessed as inhibition of [14C]AA production preincubated for 3 hrs followed by compound washout and addition of [14C]DGLA substrate measured after 4 hrs; format: cell-based
[9] = molecular target: T1, Acyl-CoA (8-3)-desaturase; assay: Binding affinity to D5D in Sprague-Dawley rat liver microsomes after 150 mins by liquid scintillation counting; conditions: read-out: Kd(app); in short: as §1
[10] = molecular target: Acyl-CoA (8-3)-desaturase (Rattus norvegicus) (UniProt Q920R3); assay: Binding affinity to D5D in Sprague-Dawley rat liver microsomes at 1.2 to 20 nM measured up to 2.5 hrs by liquid scintillation counting; conditions: TDE = time-dependent effect
In short: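 Time course: various [³H]T-3364366 concentrations incubated with microsomal D5D. Specific binding determined at several time points up to 2.5 h.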

[11] = molecular target: Acyl-CoA (8-3)-desaturase (Rattus norvegicus) (UniProt Q920R3); assay: Reversible binding affinity to D5D in Sprague-Dawley rat liver microsomes assessed as compound bound to protein at 6 nM preincubated for 150 mins followed by 2 fold dilution by 10 uM of T-3364366 measured after 21 hrs by liquid scintillation counting relative to control
In short: (§2)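 Binary complex formed by preincubating [³H]T-3364366 (6.0 nM) with microsomal D5D for 150 min. Mixture then diluted 2-fold with excess nonlabeled T-3364366 (10 μM) to block rebinding. Residual specific binding followed over time to 21 h. Dissociation half-life fitted with 95% CI, without correcting for time-dependent loss of binding.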

[12] = molecular target: Acyl-CoA (8-3)-desaturase (Rattus norvegicus) (UniProt Q920R3); assay: Reversible binding affinity to D5D in Sprague-Dawley rat liver microsomes assessed as dissociation half life at 6 nM preincubated for 150 mins followed by 2 fold dilution by 10 uM of T-3364366 by liquid scintillation counting; in short: as §2
[13] = molecular target: Acyl-CoA (8-3)-desaturase (Rattus norvegicus) (UniProt Q920R3); assay: Reversible binding affinity to D5D in Sprague-Dawley rat liver microsomes after 150 mins in presence of trichloroacetate by liquid scintillation counting
[14] = molecular target: T3, Acyl-CoA (8-3)-desaturase; assay: Inhibition of D5D in human HepG2 cells using [14C]DGLA as substrate assessed as suppression of [14C]AA production at 10 uM preincubated for 3 hrs followed by compound washout and addition of substrate measured after 4 hrs by liquid scintillation counting; format: cell-based
In short: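 HepG2 cells treated with compound for 3 h, then washed three times. Cells pulsed with [¹⁴C]DGLA and incubated a further 4 h. [¹⁴C]AA production normalized: DMSO as 100%, 10 μM T-3364366 without washout as 0%. Mean ± SEM, n = 4.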

[15] = AUC(0 to 8 hrs) in mouse at 0.10 mg/kg, iv administered in cassette mode; format: ADME, organism-based; design: dose 0.1 mg/kg, route intravenous; conditions: in vivo, 0.1 mg/kg
In short: (§3)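 Mouse cassette dosing, n = 3 per group. Given iv at 0.10 mg/kg or orally. Plasma AUC taken over 0–8 h. Total clearance, Vdss and MRT derived from the iv arm. Bioavailability F computed as a percentage.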

[16] = AUC(0 to 8 hrs) in mouse at 1 mg/kg, po administered in cassette mode; format: ADME, organism-based; design: dose 1 mg/kg, route oral; conditions: in vivo; in short: as §3
[17] = Total clearance in mouse at 0.10 mg/kg, iv administered in cassette mode; format: ADME, organism-based; conditions: in vivo, 0.1 mg/kg; in short: as §3
[18] = Volume of distribution in steady state in mouse at 0.10 mg/kg, iv administered in cassette mode; format: ADME, organism-based; conditions: in vivo, 0.1 mg/kg, read-out: Vdss; in short: as §3
[19] = MRT in mouse at 0.10 mg/kg, iv administered in cassette mode; format: ADME, organism-based; conditions: in vivo, 0.1 mg/kg; in short: as §3
[20] = MRT in mouse at 1 mg/kg, po administered in cassette mode; format: ADME, organism-based; conditions: in vivo
[21] = Oral bioavailability in mouse at 1 mg/kg administered in cassette mode; format: ADME, organism-based; conditions: in vivo; in short: as §3
[22] = species: Homo sapiens; assay: Binding affinity to recombinant D6Db5 (1 to 100 residues)/D5Ddes (100 to 444 residues) domain swapped mutant (unknown origin) expressed in baculovirus at 5 to 25 nM after 150 mins by liquid scintillation counting
[23] = molecular target: T3, Acyl-CoA (8-3)-desaturase; assay: Binding affinity to recombinant wild type D5D (unknown origin) expressed in baculovirus at 5 to 25 nM after 150 mins by liquid scintillation counting

Acyl-CoA (8-3)-desaturase (Rattus norvegicus), sequence (Q920R3 whole entry, looked up): as the sequence (Q920R3 whole entry) above

SMILES: Cc1ccc2c(c1)Nc1cc(C)ccc1CC2
inhibition [7]: Active

SMILES: COc1ccc(OC)c(NC(=O)Nc2cccc(F)c2)c1
inhibition [7]: Active

SMILES: CC(=O)NCCSc1nc2cscc2c(=O)n1-c1ccc(OCC(F)(F)F)cc1
IC50 [2]: 0.019 µM
IC50 [3]: 6.2 µM
IC50 [4]: > 10 µM
IC50 [5]: 0.0019 µM
IC50 [6]: 0.0021 µM
Kd [9]: 0.0027 µM
Activity [10]: Tde
Activity [11]: < 10%
T1/2 [12]: 2 h
Activity [13]: Active
inhibition [14]: Active
AUC(0-t) at 6 h [15]: 65 ng·h/mL
AUC(0-t) at 6 h [16]: 260 ng·h/mL
clearance [17]: 25 mL/min/kg
Vd [18]: 1.1 L/kg
MRT [19]: 0.65 h
MRT [20]: 1.8 h
bioavailability [21]: 41%
Activity [22]: Active
Activity [23]: Active

The remaining lines, values ahead:

inhibition [1]: Active
SMILES: N#CC(CCCN1CCN(/N=C/c2cccnc2)CC1)(c1ccccc1)c1ccccc1

IC50 [2]: 0.16 µM
IC50 [3]: > 10 µM
IC50 [4]: > 10 µM
IC50 [5]: 0.029 µM
IC50 [6]: 0.026 µM
inhibition [7]: Active
Ratio [8]: 1000
SMILES: Nc1ccccc1C(=O)Nc1cccc(Cl)c1

inhibition [7]: Active
SMILES: Cc1cn([C@H]2C[C@@H](O)[C@@H](COC(c3ccccc3)(c3ccccc3)c3ccccc3)O2)c(=O)[nH]c1=O

Source: ChEMBL document CHEMBL4431397, “T-3364366 Targets the Desaturase Domain of Delta-5 Desaturase with Nanomolar Potency and a Multihour Residence Time” (ACS Med Chem Lett, 2016)
